Compound activity as filed in PubChem BioAssay.
MrgX1 agonist: activates human MrgX1 receptor signaling; Q96LB2; MrgX1-HEK293 cells, Fluo-4 calcium fluorescence, agonist mode; stronger effect = higher value; B-score at 10 µM; actives 0.44% (n = 310,000); AID 588627;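 active = calcium response B-score plate-corrected fluorescence ratio at least 3 library SD, with starting fluorescence B-score inside 5 SD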
Target sequence (Q96LB2 whole entry, looked up): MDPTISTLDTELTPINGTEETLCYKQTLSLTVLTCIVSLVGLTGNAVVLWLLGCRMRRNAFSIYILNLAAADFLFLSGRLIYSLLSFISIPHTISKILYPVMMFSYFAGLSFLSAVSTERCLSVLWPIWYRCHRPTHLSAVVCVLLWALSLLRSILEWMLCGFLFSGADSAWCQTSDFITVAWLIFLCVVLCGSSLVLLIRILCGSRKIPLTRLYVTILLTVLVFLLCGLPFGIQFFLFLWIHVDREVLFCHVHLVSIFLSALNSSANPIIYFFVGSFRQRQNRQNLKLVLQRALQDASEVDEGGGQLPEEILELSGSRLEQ
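Assay system: stable human MrgX1 HEK293 cell line. Quantity: 15,000 cells per well. Schedule: cells plated overnight, dye loaded 0.5 h 37 °C, 0.5 h room temperature. Detection: Fluo-4 NW calcium-flux fluorescence, kinetic read. Read-out basis: peak-minus-minimum fluorescence over baseline, converted to B scores. Control set: positive and negative control wells on each plate.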
MrgX1 antag: blocks BAM8-22 activation of human MrgX1 receptor | Q96LB2 | MRGX1-HEK293 calcium flux, Fluo-4, BAM8-22 antagonism; stronger effect = lower value | B-score at 10 µM | actives 1.3% (n = 310,000) | AID 588676;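 active = calcium-response B-score plate-corrected more than 3 library SD below zero, starting fluorescence within 5 deviations, no agonist response on first addition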;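 note: peak minus trough fluorescence over baseline after final BAM8-22 challenge near maximal dose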
RGS4 pot: RGS4 potentiation or activation | actives 0.92% (n = 310,000) | HEK293 M3R/inducible RGS4, carbachol calcium flux Fluo4; stronger effect = lower value | B-score at 10 µM;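 active = B-score of the integrated calcium signal more than 4 SD below the library mean, with starting fluorescence not abnormally high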;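 note: negative B-score means reduced calcium response which marks RGS4 activation or potentiation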
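Reagent: ECmax carbachol challenge; Test system: M3R-expressing HEK293 line, RGS4 induced by doxycycline; Schedule: overnight RGS4 induction, 30 min dye load 37 °C, 20 min compound RT; Detection: calcium dye Fluo4 fluorescence; Read-out: Agonist-evoked peak-minus-minimum fluorescence over baseline, integrated ratio, B score.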
MrgX1 PAM: allosterically activates human MrgX1 receptor signaling; Q96LB2; MrgX1-HEK293, Fluo-4 calcium flux, FDSS; stronger effect = higher value; B-score at 10 µM; actives 0.63% (n = 310,000); AID 588675;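 active = plate-corrected calcium response at least 3 library SD above typical, normal starting fluorescence, not activating the receptor alone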;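 note: compound read alongside a low EC10 to EC30 dose of BAM8-22 agonist; peak minus trough fluorescence over baseline measured at the second addition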
RGS4 inh: human RGS4 inhibition | AID 463165 | HEK293 M3R/RGS4 inducible, Fluo-4 calcium flux; stronger effect = higher value; triggered by carbachol at its EC20 | actives 0.45% (n = 310,000) | B-score at 10 µM | P49798;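 active = B-score, a plate-corrected calcium signal, over three deviations above library mean, with baseline fluorescence within five deviations of library mean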;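 note: RGS4 expression induced by doxycycline in cells with stable M3 receptor; B-score is computed from the integrated fluorescence ratio over baseline after carbachol; higher B-score means a larger calcium signal and so more RGS4 inhibition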
Target sequence (P49798 whole entry, looked up): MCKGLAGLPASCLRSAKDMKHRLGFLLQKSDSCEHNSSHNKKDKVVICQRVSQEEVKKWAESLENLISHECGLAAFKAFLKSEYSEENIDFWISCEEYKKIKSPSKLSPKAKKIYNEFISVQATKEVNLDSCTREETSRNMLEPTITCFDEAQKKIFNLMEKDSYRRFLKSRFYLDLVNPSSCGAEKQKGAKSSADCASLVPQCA
RGS4 block valid: RGS4 inhibitor validation; shares compounds with RGS4 inh; calcium response, % at 10 µM; HEK293 M3R/RGS4, carbachol calcium Fluo-4 fluorescence; carbachol added at its EC20; 0 = buffer wells, 100 = carbachol control; actives 65% (n = 1,700);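 active = duplicate-averaged calcium response above the buffer-only control mean plus 5 SD of those controls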;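 note: integrated fluorescence ratio F max minus min over baseline F0; higher response in RGS4-induced cells means RGS4 inhibition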
RGS4 uninduced: checks RGS4 inhibitor effects in non-induced HEK293 M3R cells; shares compounds with RGS4 inh; carbachol calcium Fluo-4; submaximal (EC20) carbachol stimulus; buffer wells 0%, carbachol control wells 100%; activity (percent), % at 10 µM; actives 20% (n = 1,900); AID 493000; call rule not given here;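 note: RGS4 induction absent so cells express M3R without RGS4; higher means more calcium signal and flags a non-specific hit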
RGS4 inh ctr2: signal in non-induced cells without carbachol, RGS4 inhibitor counter-screen. shares compounds with RGS4 inh. HEK293 M3R/RGS4 non-induced, Fluo-4 calcium, no carbachol; normalised: buffer wells 0%, carbachol wells 100%. calcium response (agonist-mode artifact), % at 10 µM. actives 22% (n = 1,900);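 active = duplicate-averaged calcium rise in uninduced cells above buffer wells' mean plus 5 SD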
MrgX1 ag reconf: human MrgX1 agonism, re-confirmation screen. shares compounds with MrgX1 agonist. MrgX1-HEK293, Fluo-4 calcium fluorescence, FDSS. activation, % at 10 µM. actives 78% (n = 600);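 active = calcium signal rise, corrected for plate position, at least 3 library SD high, with starting brightness within 5 such deviations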
MrgX1 antag conf: confirmation of human MrgX1 receptor antagonists. shares compounds with MrgX1 antag. MrgX1-HEK293, BAM8-22 calcium flux, Fluo-4; stronger effect = lower value. remaining BAM8-22 calcium response % of control (stronger effect = lower value), % at 10 µM. actives 19% (n = 2,300);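 active = remaining agonist calcium response no higher than 100% minus 3 SD of agonist-only control wells, with starting fluorescence near control levels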;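 note: agonist BAM8-22 given at a near maximal EC90 to ECmax level; peak minus minimum fluorescence divided by baseline after agonist addition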
HEK293 Ca flux: MrgX1 antagonist counter-screen hit in parental HEK293 cells | shares compounds with MrgX1 antag | Fluo-4 calcium fluorescence, FDSS | fluorescence ratio F(max-min)/F0 at 10 µM | actives 2% (n = 4,000) | AID 624111;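 active = duplicate-averaged calcium fluorescence ratio at least three times the standard deviation of buffer wells, a nonspecific response in parental cells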
HEK293 Ca counter: MrgX1 allosteric activator counter-screen hit in parental HEK293 cells; shares compounds with MrgX1 antag; parental HEK293 calcium flux, Fluo-4 fluorescence ratio; stronger effect = higher value; fluorescence ratio F(max-min)/F0 at 10 µM; actives 0.4% (n = 4,000); AID 624114;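 active = calcium fluorescence ratio, averaged over duplicates, at least 3 SD of the buffer-well ratio, meaning a nonspecific response in receptor-free cells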;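 note: untransfected parental HEK293 lacking MrgX1 used as counterscreen for MrgX1 allosteric activators; fluorescence change taken during the second addition on a kinetic imager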
HEK293 Ca cntr2: activity in parental HEK293 cells lacking MrgX1 receptor | shares compounds with MrgX1 antag | fluorescence ratio F(max-min)/F0 at 10 µM | actives 8.7% (n = 4,000) | AID 624115 | Fluo-4 calcium fluorescence (FDSS); stronger effect = higher value;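 active = calcium fluorescence ratio at least three times the spread of buffer wells, meaning a non-specific response in parental cells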
Starred values were filed as active, the others as inactive; i = inactive; · = no result given. Only some compounds are listed: those with a hit (about 3.5% of all), similar ones and a draw of the others.

SMILES	MrgX1 agonist	MrgX1 antag	RGS4 pot	MrgX1 PAM	RGS4 inh	MrgX1 ag reconf	HEK293 Ca flux	HEK293 Ca counter	HEK293 Ca cntr2	others
CCC(C)(C)n1nnnc1C(c1ccc(F)cc1)N1CCN(C(=O)c2ccco2)CC1 (stereo not given)	i	i	i	i	i	·	·	·	·
COc1cc(/C=C2\C(=O)ON=C2c2ccccc2)cc(Br)c1O	78.2*	i	i	i	4.69*	i	i	i	i	RGS4 block valid=9.5%*;RGS4 uninduced=i;RGS4 inh ctr2=281.0%*
COCCn1c(SCC#N)nnc1-c1ccc([N+](=O)[O-])cc1	i	i	i	i	i	·	·	·	·
O=C1c2ccccc2S(=O)(=O)c2cc(C(=O)N(c3ccccn3)c3ccccn3)ccc21	41.4*	i	i	i	4.87*	652.6%*	i	i	126*	RGS4 block valid=14.0%*;RGS4 uninduced=34.0%*;RGS4 inh ctr2=135.0%*
COCCNC(=S)N(CCO)Cc1cc2cc3c(cc2[nH]c1=O)OCCO3	i	i	i	i	i	·	·	·	·	RGS4 block valid=i;RGS4 uninduced=i;RGS4 inh ctr2=i
CCC(=O)N/N=C/c1ccc(-c2ccc([N+](=O)[O-])cc2)o1	i	i	i	i	i	·	·	·	·
CC1CC2(CCCCC2)N2C(=O)C(=O)c3cccc1c32 (stereo not given)	46*	i	i	i	i	195.8%*	i	i	i
Cc1ccc(CCN2CCN=C2Nc2ccccc2)cc1	i	i	·	i	·	·	·	·	·
Cc1[nH]c(C)c(S(=O)(=O)Nc2cccc(Cl)c2C)c1C(=O)N1CCCCC1	i	i	i	i	i	·	·	·	·
O=c1cc(-c2ccccc2)nc2c(-c3ccccc3)c(C(F)(F)F)[nH]n12	i	i	i	i	i	·	·	·	·
O=C(CSc1nc(=O)n2ccccc2n1)NCc1ccccc1	i	i	i	i	i	·	·	·	·
CC(=O)Nc1ccc2nc(NC(=O)C(Cl)(Cl)Cl)sc2c1	28.9*	i	i	i	i	162.0%*	i	i	i
CCOC(=O)c1cnc2c(OC)cccc2c1N1CC(C)CC(C)C1 (stereo not given)	28*	i	i	i	i	i	i	i	i
C=CCOc1ccc2c(c1)C(=NO)c1cc(OCC=C)ccc1-2	i	i	i	i	5.58*	·	·	·	·	RGS4 block valid=9.5%*;RGS4 uninduced=i;RGS4 inh ctr2=i
CCCCC(=O)NC(=S)NNC(=O)c1ccc(OC)cc1	97.8*	i	i	i	i	578.3%*	i	i	97.4*
COc1ccccc1CN=C1NC(=O)C(CC(=O)Nc2ccc(C(C)=O)cc2)S1 (stereo not given)	i	i	i	i	i	·	·	·	·	RGS4 block valid=i;RGS4 uninduced=i;RGS4 inh ctr2=i
O=C(CSc1nnc(CNC(=O)c2ccc(F)cc2)o1)NCc1ccc(F)cc1	i	i	i	i	i	·	·	·	·
NC(N)=NC(=O)c1nc(Cl)c(N)nc1N	i	i	i	i	i	·	·	·	·
CC(=Nc1ccccc1)c1sc2ccccc2c1O	61.5*	i	i	i	i	375.9%*	i	i	100*
COc1cccc(/C=C2/C(=O)NN(c3ccc(F)cc3)C2=O)c1	i	i	i	i	i	·	·	·	·	RGS4 uninduced=i;RGS4 inh ctr2=i
COc1ccc(C(=O)NNC(=S)NC(=O)c2cccs2)cc1	122*	i	i	i	i	339.5%*	i	i	94.4*
COc1ccc(CNC(=O)N[C@@H](CC(C)C)C(=O)O)cc1OC	i	i	i	i	i	·	·	·	·
CC(C)Sc1nnc([C@H](Cc2c[nH]c3ccccc23)NC(=O)OC(C)(C)C)o1	i	i	i	i	i	·	·	·	·
Cn1c(-c2ccccc2)c(CCO)c2ccccc21	43.2*	i	i	i	i	183.8%*	i	i	i
COc1cc(/C=C2/C(=O)NN(c3cccc(Cl)c3)C2=O)cc(OC)c1O	79.3*	i	i	i	i	420.7%*	i	i	84.1*	RGS4 uninduced=i;RGS4 inh ctr2=106.5%*
SMILES	MrgX1 agonist	MrgX1 antag	RGS4 pot	MrgX1 PAM	RGS4 inh	MrgX1 ag reconf	HEK293 Ca flux	HEK293 Ca counter	HEK293 Ca cntr2	others
CCOc1cc(/C=C2\C(=O)ON=C2c2ccccc2)cc(Br)c1O	82.6*	i	i	i	i	i	i	i	i	RGS4 block valid=i;RGS4 uninduced=i;RGS4 inh ctr2=322.0%*
O=C(CCc1nc(-c2ccccc2)c(-c2ccccc2)o1)OCc1ccc(Cl)cc1	i	i	i	i	i	·	·	·	·
Cc1ccc(/C=C2/NC(=O)N(Cc3ccccc3)C2=O)o1	i	i	i	i	5.04*	·	·	·	·	RGS4 block valid=i;RGS4 uninduced=i;RGS4 inh ctr2=35.5%*
CCOC(=O)[C@@H]1[C@H]2COc3ccccc3[C@@H]2N2C(=O)N(c3ccc(Cl)cc3)C(=O)[C@@]12C	i	-8.06*	i	i	i	·	i	i	i	RGS4 block valid=i;RGS4 uninduced=i;RGS4 inh ctr2=i;MrgX1 antag conf=i
CCCCC1=CC2=C(c3ccco3)C(=O)C(C)(OC(=O)c3ccc(OC)cc3)C(=O)C2=CN1C1CCCCC1 (stereo not given)	i	i	i	i	i	·	·	·	·	RGS4 block valid=i;RGS4 uninduced=i;RGS4 inh ctr2=i
COc1cc(/C=C2\C(=O)N(c3ccc(NC(C)=O)cc3)N=C2c2ccccc2)ccc1O	i	i	i	i	6.15*	·	·	·	·	RGS4 block valid=i;RGS4 uninduced=i;RGS4 inh ctr2=15.5%*
CC(=O)Nc1nc(CCN2C(=O)c3ccccc3C2=O)cs1	i	i	i	i	i	·	·	·	·
Nc1n[nH]c(C2CC2)c1N=Nc1ccc(Cl)cc1	i	i	i	i	6.99*	·	·	·	·	RGS4 block valid=6.5%*;RGS4 uninduced=i;RGS4 inh ctr2=i
COc1cc(C2C(C#N)=C(N)Oc3cc(O)ccc32)cc2c1OCO2 (stereo not given)	i	i	i	i	11.8*	·	·	·	·	RGS4 block valid=29.0%*;RGS4 uninduced=i;RGS4 inh ctr2=i
